High-throughput results as filed in PubChem BioAssay.
Compounds with a hit are over-represented: about 7.9% of the library has one in this group of screens.
JNK3 inh = inhibitors of human JNK3 kinase. AID 746. inhibition, % at 8 µM. 60,000 tested, 0.61% active. purified JNK3 kinase activity, HTS; in the data active = inhibition above about 17%;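 note: 0% = DMSO and 100% = reference inhibitor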
D1 allo mod = D1 dopamine receptor (human) allosteric modulation | AID 641 | P21728 | B-score at 10 µM | HEK293 D1, CRE-luciferase, dopamine EC30 potentiation; actives deviate in either direction | 58,000 tested, 5.9% active;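 active = luminescence count or its row- and column-corrected plate score outside the 99.7% band of the plate's sample wells, on either side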
Target sequence (P21728 whole entry, looked up): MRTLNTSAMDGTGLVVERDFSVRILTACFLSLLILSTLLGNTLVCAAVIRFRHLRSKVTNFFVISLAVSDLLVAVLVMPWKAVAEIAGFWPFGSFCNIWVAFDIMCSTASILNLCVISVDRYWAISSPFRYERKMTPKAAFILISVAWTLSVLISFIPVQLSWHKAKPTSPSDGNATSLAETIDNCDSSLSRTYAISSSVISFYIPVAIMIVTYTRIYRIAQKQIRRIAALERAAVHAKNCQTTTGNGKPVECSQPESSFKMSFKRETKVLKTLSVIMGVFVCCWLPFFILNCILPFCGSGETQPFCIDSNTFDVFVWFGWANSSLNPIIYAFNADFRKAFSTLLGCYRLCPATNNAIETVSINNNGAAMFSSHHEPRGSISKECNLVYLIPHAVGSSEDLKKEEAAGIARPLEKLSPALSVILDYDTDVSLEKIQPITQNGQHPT
SF1 activator = activates the human nuclear receptor SF-1; 65,000 tested, 1.9% active; CHO-K1 Gal4-SF-1 LBD luciferase reporter; % increase over DMSO SF-1-specific signal; activation, % at 10 µM; Q13285;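 active = activation above the mean activation of all tested compounds plus 3 SD, cut at about 50% in these data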
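Assay system – CHO-K1 cells with Gal4–hSF-1 LBD chimera plus Gal4-driven luciferase · Quantity – 4,000 cells per well · Times – compound added 1 h post-seeding, 20 h exposure at 37 °C, 5% CO2 · Measured by – luciferase light emission · Benchmarks – DMSO and mock-transfected background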
HEK293 NFkB inh = lowers PMA/ionomycin-induced NF-kB signal in HEK293 cells; AID 465; inhibition, % at 3 µM; 62,000 tested, 0.21% active; HEK-293 NF-kB luciferase reporter, luminescence;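 active = inhibition above the mean of all tested compounds plus 3 SD, cut at about 40% in these data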;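 note: 0% = stimulated DMSO wells and 100% = 10 µM reference inhibitor 5653914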
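Signal: luciferase luminescence; Material: HEK-293 cells with stable firefly luciferase reporter driven by four HIV NF-kB elements; Probe or stimulus: PMA with ionomycin; Replication: tested once; Times: 1 h compound pretreatment, then 16 h stimulation at 37 °C, 5% CO2; Benchmarks: DMSO and 10 µM reference inhibitor; Evaluation: per-plate % inhibition versus controls.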
RORa activator = RORA (human) activation. P35398. CHO-K1 Gal4-RORA LBD luciferase reporter, luminescence; percent increase over mock-subtracted basal signal. activation, % at 10 µM. 65,000 tested, 1.5% active. AID 560;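 active = activation above the mean of all tested compounds plus 3 SD, cut at about 49% in these data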;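 note: 0% = DMSO-treated RORA cells and 100% = added signal equal to DMSO minus mock-transfected cells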
D1 mod confirm = D1 receptor (human) allosteric modulation, confirmed | shares compounds with D1 allo mod | HEK293 D1 CRE-luciferase, dopamine EC30 potentiation; hits give high values | 2,200 tested, 88% active | luminescence at 10 µM;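 active = luminescence in either of two replicates above the same-plate mean plus 3 SD of the low-dose dopamine control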
D1 ag no DA = D1 (human) signaling in absence of dopamine; shares compounds with D1 allo mod; HEK293 D1 CRE-luciferase, luminescence, no dopamine; hits give high values; luminescence at 10 µM; 1,900 tested, 0.8% active; in the data active = luminescence above about 3900
Isoprot counter = alters isoproterenol CRE-luciferase response in HEK293 cells; shares compounds with D1 allo mod; HEK293 D1 CRE-luciferase, isoproterenol EC30 counter-screen; calls only at 10 µM; 2,200 tested, 63% active; AID 647;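 active = luminescence in either replicate above plate mean of wells with a partly effective reference agonist dose plus 3 SD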;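 note: isoproterenol raises cAMP through native beta-adrenoceptor Gs so signal bypasses D1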
An asterisk follows results filed as active; i = inactive; · = no result shown; + = active, no number.

SMILES	JNK3 inh	D1 allo mod	SF1 activator	HEK293 NFkB inh	RORa activator	D1 mod confirm	D1 ag no DA	Isoprot counter
CCC(=O)N1CCc2cc(S(=O)(=O)NCCC(=O)NC3CCCc4ccccc43)ccc21 (stereo not given)	-1	3.8*	7	10	-10	8544*	1768	i
COc1cccc(-c2nn(-c3ccccc3)cc2CO)c1	10	3.6*	46	-4	62*	10836*	1844	+
C=CCc1c(C)nc(SC)nc1Nc1ccc(C(C)=O)cc1	6	4.1*	14	2	18	10112*	1672	+
C=C(C)CN1CCN(c2c(CCC#N)c(C)c(C#N)c3nc4ccccc4n23)CC1	-1	5.4*	-35	·	4	11364*	1768	+
COc1ccc(-c2nnn(CC(=O)N(C3CCCC3)C(C)C(=O)NC3CCCC3)n2)cc1OC (stereo not given)	6	3.6*	10	28	20	6476*	·	i
O=C(OCCCCN1C(=O)c2ccccc2C1=O)c1n[nH]c2ccccc12	8	5.1*	-4	4	11	7836*	1704	i
CCc1nc(N(CC)CC)c2oc3ccccc3c2n1	·	3.2*	-6	21	-4	3956	·	i
CCOC(=O)N1CCC(N2Cc3cccc(C(=O)NC(C)c4ccc5c(c4)OCCO5)c3C2=O)CC1 (stereo not given)	4	2.4*	-9	15	2	8332*	1632	i
N#Cc1ccccc1Cn1c(=O)n(Cc2ccc(C(=O)NCc3ccco3)cc2)c(=O)c2ccccc21	1	4.4*	18	22	7	18988*	1796	+
O=c1oc(-c2cccs2)nc2c1cnn2-c1ccccc1	-1	·	-15	21	-10	·	·	·
CC(=O)OC1CSc2nc3ccccc3n2C1 (stereo not given)	2	0.045	-3	21	-11	·	·	·
CC(=O)Nc1cc2c(cc1C(=O)c1ccc(C)cc1)OCCO2	-1	6.2*	9	-4	-4	15264*	1428	+
CC(=O)Nc1ccc(N/C=C/C(=O)c2ccco2)cc1	-4	-1.8	47	-7	21	·	·	·
COc1ccc2[nH]c(=O)c(CN(Cc3cccs3)Cc3nnnn3C(C)(C)C)cc2c1	1	5.3*	16	13	15	7020*	1520	i
Cc1ccc2c(CC(=O)N3CCN(S(=O)(=O)c4ccc5c(c4)OCCO5)CC3)coc2c1	2	-0.29	-6	6	4	·	·	·
COc1ccc(-c2noc(-c3ccccc3F)n2)cc1	1	-2.2	14	-35	-18	·	·	·
COc1ccc2c(C(F)(F)F)cc(=O)oc2c1C	-1	4.8*	3	6	-7	6684*	1588	i
CCOc1ccc(C2C(C(=O)c3ccco3)=C(O)C(=O)N2Cc2cccnc2)cc1OC (stereo not given)	·	0.8	0	7	-1	·	·	·
CCn1c(SCC(=O)N2CCCC2)nc2c1c(=O)n(C)c(=O)n2C	-2	1.2	-11	11	-4	·	·	·
Nc1nc(Nc2cccc(C(F)(F)F)c2)nc(C(F)(F)F)n1	2	8*	-1	-1	13	15108*	1664	+
N#Cc1nc(-c2ccccc2F)oc1NCc1cccc2c1OCO2	-5	21*	-2	7	-18	21008*	1688	+
c1ccc2nc(N3CCOCC3)c(N3CCOCC3)nc2c1	6	0.45	6	9	2	·	·	·
CCOC(=O)c1cnn(CC2CCCCC2)c1N	4	-0.42	26	5	8	·	·	·
Cc1ccccc1Cn1c(=O)n(CCCC(=O)NCc2ccco2)c(=O)c2ccccc21	2	5.5*	25	13	-1	11052*	1848	+
COc1ccc(CC(=O)N2CCN(c3ccccn3)CC2)cc1OC	-3	0.63	6	6	0	·	·	·
SMILES	JNK3 inh	D1 allo mod	SF1 activator	HEK293 NFkB inh	RORa activator	D1 mod confirm	D1 ag no DA	Isoprot counter
C/C(Cl)=C/Cn1c(=O)c2c(nc(Br)n2Cc2ccccc2)n(C)c1=O	4	4.8*	-10	9	6	11400*	1484	+
O=c1[nH]c(-c2ccccc2O)nc2c1CCCC2	-2	-0.34	-6	18	-7	·	·	·
COc1nc(C)ccc1-c1noc(-c2ccncc2)n1	4	6.7*	64*	-15	31	7856*	1580	i
Cn1c(=O)c(C(=S)NC(=O)C2CC2)c(N)n(Cc2ccccc2)c1=O	7	0.41	-6	-3	9	·	·	·
C/C=C/Cn1c(N2CCCCCC2)nc2c1c(=O)[nH]c(=O)n2C	0	15*	-12	14	-19	16408*	1784	+
CCOc1ccc2noc3c2c1C(=O)c1ccccc1-3	4	3.6	7	-1	12	·	·	·
CCc1ccc(NC(=O)N(CCCN2CCOCC2)C(C)c2cc3cccc(OC)c3o2)cc1 (stereo not given)	1	0.048	-22	12	-5	·	·	·
COc1ccccc1N1CCN(CCCNC(=O)Nc2ccccc2C)CC1	·	·	10	10	-9	·	·	·
CCCc1nc2oc3c(NCc4ccccn4)ncnc3c2c2c1COC(C)(C)C2	0	16*	9	17	-14	19424*	·	+
CCOC(=O)C1=C(C)NC(C)=C(C(=O)OCC)C1C(=O)OCC(=O)c1ccc2c(c1)OCCO2	2	10*	-6	1	-1	7616*	1608	+
O=C(NCC1CCCO1)NC1(C(F)(F)F)Oc2ccccc2O1 (stereo not given)	·	0.023	-18	18	30	·	·	·
CCOC(=O)c1c(NC(=O)c2cccs2)sc(C)c1CC	-9	3.8*	-16	23	10	10804*	1624	i
COC(=O)CSC1=C(C#N)C(c2cccc(OC)c2)CC(=O)N1 (stereo not given)	-2	1.9*	1	8	4	5484	1664	i
CCC(C)(C)n1nnnc1CN(Cc1cc2cc(OC)c(OC)cc2[nH]c1=O)C1CCCC1	1	0.44	-5	17	-2	·	·	·
CCOc1ccc(NC(=O)N(CCN(C)C)C(C)c2ccncc2)cc1 (stereo not given)	-4	0.26	-16	16	5	·	·	·
CN(Cc1ccccc1)S(=O)(=O)c1ccc2[nH]cc(C(=O)NCC3CCCO3)c(=O)c2c1 (stereo not given)	7	-0.017	7	8	-10	·	·	·
COc1ccc(Nc2nc(N)nc(SCc3nnc(C)s3)n2)cc1	0	5.7*	39	-7	37	8828*	1624	+
COc1cccc(N2C(=O)CC(N3CCC(c4nc5ccccc5[nH]4)CC3)C2=O)c1 (stereo not given)	1	-0.91	11	16	-20	·	·	·
